Experimental data: ChEMBL document CHEMBL2157901, “Synthesis, biological evaluation and molecular modeling of dihydro-pyrazolyl-thiazolinone derivatives as potential COX-2 inhibitors” (Bioorg Med Chem, 2012)
Calls of active or inactive are those of the source. The calls are words filed in the database; no cut-off is given here.

Tests used:
[1] = Cytotoxicity against LPS-activated mouse RAW264.7 cells after 24 hrs by MTT method; type: cell-based; conditions: LPS-activated RAW264.7 cells
Procedure, shortened: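 MTT assay in RAW264.7 cells grown in DMEM with 5% FBS, penicillin and streptomycin at 37 °C under 5% CO₂. Cells were seeded at 5 × 10⁴ per well and exposed for 24 h to compounds diluted from DMSO stocks (0.1% DMSO final). MTT (4 mg/mL) was added 4 h before the end, then plates were centrifuged and supernatant removed. CC₅₀ is the concentration cutting viability to 50%; mean of three experiments in triplicate.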

[2] = target: Prostaglandin G/H synthase 1 (Homo sapiens, UniProt P23219); assay: Inhibition of COX-1 by chemiluminescent assay
Prostaglandin G/H synthase 1, sequence (P23219 whole entry): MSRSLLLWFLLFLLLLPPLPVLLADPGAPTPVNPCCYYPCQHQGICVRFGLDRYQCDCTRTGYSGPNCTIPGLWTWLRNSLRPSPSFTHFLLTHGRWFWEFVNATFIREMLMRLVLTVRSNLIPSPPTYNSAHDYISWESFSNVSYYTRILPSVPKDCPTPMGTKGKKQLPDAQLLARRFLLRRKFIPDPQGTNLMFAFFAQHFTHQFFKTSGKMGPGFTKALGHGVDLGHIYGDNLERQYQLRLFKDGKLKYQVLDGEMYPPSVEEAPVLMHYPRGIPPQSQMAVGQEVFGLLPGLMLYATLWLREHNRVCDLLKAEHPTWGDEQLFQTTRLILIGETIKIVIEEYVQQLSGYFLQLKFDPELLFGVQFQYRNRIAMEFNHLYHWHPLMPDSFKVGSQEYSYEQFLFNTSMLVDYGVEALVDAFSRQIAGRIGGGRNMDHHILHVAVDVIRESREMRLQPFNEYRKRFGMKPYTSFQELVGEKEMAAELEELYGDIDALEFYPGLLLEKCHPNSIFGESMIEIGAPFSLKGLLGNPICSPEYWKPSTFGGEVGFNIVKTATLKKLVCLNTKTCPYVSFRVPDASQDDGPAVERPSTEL

[3] = Selectivity index, ratio of IC50 for COX-1 to IC50 for COX-2
Procedure, shortened: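 COX-1 and COX-2 inhibition measured with a chemiluminescent enzyme assay kit. Each IC₅₀ (50% enzyme inhibition) is the mean of two determinations. Selectivity index taken as COX-1 IC₅₀ divided by COX-2 IC₅₀.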

[4] = target: T1, Prostaglandin G/H synthase 2 (Homo sapiens, UniProt P35354); assay: Inhibition of COX-2 by chemiluminescent assay
T1 sequence (P35354 whole entry): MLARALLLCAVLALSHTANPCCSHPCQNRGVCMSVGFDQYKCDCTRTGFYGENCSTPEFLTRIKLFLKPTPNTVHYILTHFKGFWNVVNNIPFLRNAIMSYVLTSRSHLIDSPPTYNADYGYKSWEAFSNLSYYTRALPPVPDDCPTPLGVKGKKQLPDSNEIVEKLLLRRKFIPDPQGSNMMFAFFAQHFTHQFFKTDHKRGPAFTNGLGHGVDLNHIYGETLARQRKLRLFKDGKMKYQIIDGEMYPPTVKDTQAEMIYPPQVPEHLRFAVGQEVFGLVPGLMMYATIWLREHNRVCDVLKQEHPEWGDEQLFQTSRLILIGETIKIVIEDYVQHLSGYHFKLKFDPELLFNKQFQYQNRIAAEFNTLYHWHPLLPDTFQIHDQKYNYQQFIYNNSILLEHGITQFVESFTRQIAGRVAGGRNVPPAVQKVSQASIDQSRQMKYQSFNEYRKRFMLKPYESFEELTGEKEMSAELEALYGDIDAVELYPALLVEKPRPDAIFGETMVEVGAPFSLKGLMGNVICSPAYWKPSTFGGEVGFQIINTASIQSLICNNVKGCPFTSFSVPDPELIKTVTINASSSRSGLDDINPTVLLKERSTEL

RAW264.7 = assay: Inhibition of LPS-induced COX-2 expression in mouse RAW264.7 cells at >1.25 uM by Western blot analysis; type: functional, cell-based

Row | Compound | IC50 [2] [µM] | Ratio IC50 [3] | IC50 [4] [µM] | CC50 at 24 h [1] [µM] | inhibition (RAW264.7)
1 | COc1ccc(C2CC(c3ccc(C)c(C)c3)=NN2C2=NC(=O)CS2)cc1 (stereo unspecified) | > 50 | > 17.2 | 2.9 | 387 | 
2 | Cc1ccc(C2=NN(C3=NC(=O)CS3)C(c3ccc(F)cc3)C2)cc1C (stereo unspecified) | 40.8 | 6.4 | 6.4 | 246 | 
3 | Cc1ccc(C2=NN(C3=NC(=O)CS3)C(c3ccccc3Cl)C2)cc1C (stereo unspecified) | 44.1 | 6.1 | 7.2 | 227 | 
4 | Cc1ccc(C2=NN(C3=NC(=O)CS3)C(c3ccc(Br)cc3)C2)cc1C (stereo unspecified) | > 50 | > 27.8 | 1.8 | 365 | 
5 | Cc1ccc(C2=NN(C3=NC(=O)CS3)C(c3ccccc3C)C2)cc1C (stereo unspecified) | 47.2 | 7.5 | 6.3 | 317 | 
6 | Cc1ccc(C2=NN(C3=NC(=O)CS3)C(c3cccc(Cl)c3)C2)cc1C (stereo unspecified) | > 50 | > 9.6 | 5.2 | 178 | 
7 | Cc1ccc(C2=NN(C3=NC(=O)CS3)C(c3ccccc3)C2)cc1C (stereo unspecified) | 42.4 | 84.8 | 0.5 | > 450 | Active
8 | Cc1cccc(C2CC(c3ccc(C)c(C)c3)=NN2C2=NC(=O)CS2)c1 (stereo unspecified) | > 50 | > 18.5 | 2.7 | 237 | 

Further lines, with some results ahead:

Row | IC50 [2] [µM] | Ratio IC50 [3] | IC50 [4] [µM] | Compound | CC50 at 24 h [1] [µM] | inhibition (RAW264.7)
9 | 48.5 | 6.4 | 7.6 | O=C1CSC(N2N=C(c3ccc(Cl)c(Cl)c3)CC2c2ccc(Br)cc2)=N1 (stereo unspecified) | 280 | 
10 | > 50 | > 7.4 | 6.8 | COc1ccc(C2CC(c3ccc(Cl)c(Cl)c3)=NN2C2=NC(=O)CS2)cc1 (stereo unspecified) | 264 | 
11 | > 50 | > 3.1 | 16.1 | O=C1CSC(N2N=C(c3ccc(Cl)c(Cl)c3)CC2c2cccc(Cl)c2)=N1 (stereo unspecified) | 165 | 
12 | 44.3 | 9.4 | 4.7 | Cc1ccc(C2CC(c3ccc(Cl)c(Cl)c3)=NN2C2=NC(=O)CS2)cc1 (stereo unspecified) | 279 | 
13 | > 50 | > 6.9 | 7.2 | Cc1cccc(C2CC(c3ccc(Cl)c(Cl)c3)=NN2C2=NC(=O)CS2)c1 (stereo unspecified) | 204 | 
14 | 33.2 | 12.3 | 2.7 | O=C1CSC(N2N=C(c3ccc(Cl)c(Cl)c3)CC2c2ccccc2)=N1 (stereo unspecified) | 295 | 
15 | 48.6 | 10.8 | 4.5 | Cc1ccc(C2=NN(C3=NC(=O)CS3)C(c3ccc(Cl)cc3)C2)cc1C (stereo unspecified) | 226 | 
16 | 37.7 | 3.2 | 11.7 | O=C1CSC(N2N=C(c3ccc(Cl)c(Cl)c3)CC2c2ccc(Cl)cc2)=N1 (stereo unspecified) | 187 | 
17 | 45.3 | 37.8 | 1.2 | Cc1ccc(C2CC(c3ccc(C)c(C)c3)=NN2C2=NC(=O)CS2)cc1 (stereo unspecified) | 384 | 
18 | 45.6 | 2.8 | 16.3 | Cc1ccccc1C1CC(c2ccc(Cl)c(Cl)c2)=NN1C1=NC(=O)CS1 (stereo unspecified) | 179 | 
19 | 40.2 | 2.2 | 18.4 | O=C1CSC(N2N=C(c3ccc(Cl)c(Cl)c3)CC2c2ccccc2Cl)=N1 (stereo unspecified) | 143 | 
20 | 34.3 | 1.8 | 19.4 | O=C1CSC(N2N=C(c3ccc(Cl)c(Cl)c3)CC2c2ccc(F)cc2)=N1 (stereo unspecified) | 139 | 
